Screening results deposited in PubChem BioAssay by The Scripps Research Institute Molecular Screening Center.
Compounds with a hit are over-represented: about 3.7% of the library has one in this group of screens.
TAAR1 antag – human TAAR1 antagonists, primary screen, Fluo-8 calcium fluorescence, CHO RD-HGA16 cells; Trace amine-associated receptor 1 (Homo sapiens), Q96RJ0; antagonist; inhibition, % at 3 µM; 360,000 compounds, 1.5% hits;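 active = inhibition above a per-plate cutoff, the mean inhibition of test compounds on that plate plus 3 SD, cut at about 49% in these data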;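 also: 0% = DMSO plus EC80 beta-PEA response and 100% = DMSO alone without agonist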
Target sequence (Q96RJ0 whole entry, looked up): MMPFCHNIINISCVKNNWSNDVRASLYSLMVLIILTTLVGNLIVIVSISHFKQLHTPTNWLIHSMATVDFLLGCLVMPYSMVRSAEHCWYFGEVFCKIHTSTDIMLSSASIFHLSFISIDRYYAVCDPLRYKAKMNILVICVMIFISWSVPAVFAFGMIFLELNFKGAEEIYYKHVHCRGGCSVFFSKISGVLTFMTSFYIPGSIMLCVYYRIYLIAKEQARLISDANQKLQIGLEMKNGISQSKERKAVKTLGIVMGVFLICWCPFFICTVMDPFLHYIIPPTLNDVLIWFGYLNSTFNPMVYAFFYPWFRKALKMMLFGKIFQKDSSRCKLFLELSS
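Test system: hTAAR1-expressing CHO RD-HGA16 cells, Gα16-coupled; Probe or stimulus: EC80 β-phenethylamine stimulus; Compound dosing: single nominal final test compound concentration of 3 µM; Timing: 140 s kinetic read after compound, 140 s after agonist; Signal: Fluo-8 calcium-sensitive fluorescence; Measure: % inhibition of agonist calcium response; Controls: DMSO and EC80 PEA controls.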
TAAR1 ag – human TAAR1 agonists, primary screen, Fluo-8 calcium fluorescence, CHO RD-HGA16 cells | Trace amine-associated receptor 1 (Homo sapiens), Q96RJ0 | vehicle wells 0%, saturating PEA agonist 100% | activation, % at 3 µM | 360,000 compounds, 0.99% hits;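 active = activation above the mean activation of all test compounds in the run plus 3 SD, cut at about 38% in these data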
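System: CHO-derived RD-HGA16 cells with stable Gα16 and human TAAR1. Times: 17-24 h plating, Fluo-8 75 min 37 °C, 30 min RT. Measured by: calcium-sensitive Fluo-8 signal, excitation 470-495, emission 515-575 nm. Read-out basis: % activation relative to PEA EC100 response. Control set: DMSO and PEA EC100. Repeats: no replicates (n 1).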
NS3 helicase inh – inhibitors of HCV NS3 helicase, primary screen, biochemical, Cy5 molecular beacon fluorescence; NS3 helicase DNA unwinding; inhibition, % at 10.9 µM; 290,000 compounds, 0.56% hits; AID 1800, 2009;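 active = inhibition above the mean of all tested compounds plus 3 SD, set per campaign, cut at about 35% in these data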;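 also: 0% = DMSO wells and 100% = thioflavine S control wells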
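test system = hepatitis C virus NS3 helicase domain fragment enzyme | reagent = annealed dual-labelled DNA beacon duplex, ATP-started | times = 1 h at 25 °C | detection = Cy5 fluorescence, 0 and 60 min reads | read-out basis = percent inhibition from t60/t0 fluorescence ratio | control set = DMSO and thioflavine S | replication = one well per compound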
HCV core dimer – inhibitors of HCV core protein dimerization, primary screen, biochemical, TR-FRET, high-throughput. TR-FRET GST/Flag-core106 dimerization, 1536-well. inhibition, % at 5 µM. 300,000 compounds, 0.33% hits. AID 1899, 2009;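 active = inhibition above the mean of all tested compounds plus 3 SD, set per screening campaign, cut at about 45% in these data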
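System: GST/Flag-tagged HCV core106 proteins. Incubation: compound-protein-antibody incubation 4 h at 22.5 °C. Technique: HTRF with 340 nm excitation, 617/671 nm emission. Medium: KF-containing HEPES buffer, pH 7.45, DTT, CHAPS, BSA. Read-out: inhibition (%) from 671 over 617 nm ratio. Also added: Eu(K)-anti-GST 90 ng/mL plus XL665-anti-Flag 1 µg/mL.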
rCAG RNA binder – binders of r(CAG) RNA repeats, primary screen, biochemical, fluorescence; 370,000 compounds, 1.3% hits; r(CAG) RNA repeat, TO-PRO-1 dye displacement fluorescence; inhibition, % at 3 µM;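 active = inhibition above the plate cutoff, the mean of all test compounds on that plate plus 3 SD, cut at about 35% in these data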;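 also: 0% = DMSO alone and 100% = 100 µM mitoxantrone as full dye displacement; higher means more dye released from RNA so lower well fluorescence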
nonsel antag count – nonselective antagonists in TAAR1 counter-screen cells, counter-screen for hTAAR1 antagonist project, cell-based, fluorescence, calcium; shares compounds with TAAR1 antag; counterscreen cell line, antagonist mode; inhibition, % at 3 µM; 2,400 compounds, 77% hits; in the data active = inhibition above about 22%;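 also: CHO-Ga16 host cells stimulated with ATP at an EC80 level; 0% = agonist EC80 plus vehicle and 100% = vehicle without agonist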
TAAR1 ant conf – human TAAR1 antagonists, retest of hits, confirmation, cell-based, fluorescence; shares compounds with TAAR1 antag; TAAR1-expressing cells, fluorescence antagonist read-out; inhibition, % at 3 µM; 2,400 compounds, 40% hits; in the data active = inhibition above about 49%;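 also: CHO-Ga16 host cells challenged with agonist PEA near its EC80; 0% = agonist at EC80 plus vehicle and 100% = vehicle with no agonist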
Ga16 ag counter – calcium activation in Ga16-expressing cells, counter-screen for TAAR1 antagonist project, cell-based, fluorescence; 2,400 compounds, 18% hits; activation, % at 3 µM; shares compounds with TAAR1 antag; agonist counterscreen; in the data active = activation above about 12%;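 also: 0% = vehicle wells and 100% = saturating stimulus response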
TAAR1 ag count – TAAR1 activation by candidate antagonists – cell-based, fluorescence, counter-screen for TAAR1 antagonist project; shares compounds with TAAR1 antag; hTAAR1 cell line, agonist mode; activation, % at 3 µM; 2,400 compounds, 2% hits; in the data active = activation above about 37%;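 also: CHO cells stably expressing TAAR1 with calcium dye readout; 0% = DMSO vehicle and 100% = full agonist response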
Numbers without * were called inactive.

`Cc1c(NC(=O)CSc2ccc(Cl)cc2)cccc1-c1nc2ncccc2o1` gave TAAR1 antag 60*, TAAR1 ag 11, NS3 helicase inh 3, HCV core dimer 5, rCAG RNA binder 1, nonsel antag count 31*, TAAR1 ant conf 46, Ga16 ag counter 11 and TAAR1 ag count 10.
For CC1=CC(C)(C)N(C(=O)CCl)c2cc(C)ccc21 the results were TAAR1 antag -13, TAAR1 ag 0, NS3 helicase inh -3, HCV core dimer 3 and rCAG RNA binder -7.
`COc1ccc(Oc2c(Br)cnn(Cc3cccc4ccccc34)c2=O)cc1` gave rCAG RNA binder 6.
O=C(/C=C/c1cn(-c2ccccc2)nc1-c1cccc(Cl)c1)N1CCN(c2ccccn2)CC1 was read as TAAR1 antag 53*, TAAR1 ag 0, NS3 helicase inh -3, HCV core dimer 13, rCAG RNA binder 11, nonsel antag count 18, TAAR1 ant conf 31, Ga16 ag counter 3 and TAAR1 ag count 4.
Screening CCN(CC)C(=O)CC[C@H]1CC[C@]2(CCCN(Cc3ccc(N(C)C)cc3)C2)O1 returned rCAG RNA binder 2.
For c1ccc(CCn2nnc(-c3ccc(N4CCOCC4)cc3)n2)cc1 the results were rCAG RNA binder 6.
CCOC(=O)C1CCCN(c2c(C(=O)c3ccccc3)cnc3ccc(OC)cc23)C1 (configuration not stated) was read as TAAR1 antag 86*, TAAR1 ag 11, NS3 helicase inh -17, HCV core dimer 6, rCAG RNA binder 2, nonsel antag count 2, TAAR1 ant conf 66*, Ga16 ag counter 5 and TAAR1 ag count 34.
O=C(c1cc(-c2cccs2)nn1-c1ccccc1)N1CCN(S(=O)(=O)c2ccccc2)CC1 was read as TAAR1 antag 68*, TAAR1 ag 9, HCV core dimer 7, rCAG RNA binder 3, nonsel antag count 30*, TAAR1 ant conf 52*, Ga16 ag counter 8 and TAAR1 ag count 7.
O=C(c1cc(=O)[nH]c2ccccc12)N1CCN(S(=O)(=O)c2ccc3ccccc3c2)CC1 was read as TAAR1 antag 67*, TAAR1 ag 19, NS3 helicase inh -2, HCV core dimer 3, rCAG RNA binder 0, nonsel antag count 30*, TAAR1 ant conf 49, Ga16 ag counter 8 and TAAR1 ag count 6.
O=C(NC1CCCc2ccccc21)C1CCC(CNS(=O)(=O)c2cccc3nsnc23)CC1 (configuration not stated) was read as TAAR1 antag 57*, TAAR1 ag 8, NS3 helicase inh -3, HCV core dimer 5, rCAG RNA binder 0, nonsel antag count 15, TAAR1 ant conf 42, Ga16 ag counter 6 and TAAR1 ag count 19.
For CC(=O)Nc1cc(-c2ccccc2F)cn2c(-c3ccccc3)cnc12 the results were TAAR1 antag 68*, TAAR1 ag 4, rCAG RNA binder 4, nonsel antag count 28*, TAAR1 ant conf 47, Ga16 ag counter 10 and TAAR1 ag count 14.
For CCOC(=O)COc1ccc(S(=O)(=O)Nc2ccc3c(c2)OCO3)cc1 the results were TAAR1 antag 2, TAAR1 ag 22, NS3 helicase inh 0, HCV core dimer 12 and rCAG RNA binder 2.
For CCCCNc1c(-c2cccc(-c3cc(C(C)=O)cs3)c2)nc2cc(C)ccn12 the results were TAAR1 antag 78*, TAAR1 ag 14, HCV core dimer -6, rCAG RNA binder 5, nonsel antag count 31*, TAAR1 ant conf 53*, Ga16 ag counter 11 and TAAR1 ag count 10.
`Cc1ccc(-c2[nH]c3ccccc3c2C(C[N+](=O)[O-])c2ccco2)cc1` (configuration not stated) gave TAAR1 antag 63*, TAAR1 ag 15, NS3 helicase inh 4, HCV core dimer 8, rCAG RNA binder 9, nonsel antag count 2, TAAR1 ant conf 24, Ga16 ag counter 3 and TAAR1 ag count 1.
N#Cc1ccccc1S(=O)(=O)N1CCN(CC(=O)Nc2ccccc2C(=O)NC2CC2)CC1 was read as TAAR1 antag 56*, TAAR1 ag 14, rCAG RNA binder 0, nonsel antag count 24*, TAAR1 ant conf 47, Ga16 ag counter 8 and TAAR1 ag count 10.
COc1cccc(C(=O)Nc2nnc(S(=O)(=O)N(C)Cc3ccccc3)s2)c1 was read as TAAR1 antag -12, TAAR1 ag 1, NS3 helicase inh 14, HCV core dimer 11 and rCAG RNA binder 21.
For CCOc1ccccc1N1CCN(C(=O)c2cc(-c3cc(OC)ccc3OC)nc3ccccc23)CC1 the results were TAAR1 antag 73*, TAAR1 ag 4, NS3 helicase inh -21, HCV core dimer 35, rCAG RNA binder 2, nonsel antag count 21, TAAR1 ant conf 43, Ga16 ag counter 6 and TAAR1 ag count 4.
For COC(=O)[C@]12C[C@H](CC(=O)NCCCN3CCCC3=O)C(=O)N(Cc3cccc4ccccc34)C1=C[C@H](COCc1ccccc1)O[C@@H]2C the results were rCAG RNA binder 7.
For COc1ccc(/C=N/NC2=NS(=O)(=O)c3ccccc32)cc1 the results were TAAR1 antag 7, TAAR1 ag 0, NS3 helicase inh 31, HCV core dimer 2 and rCAG RNA binder 5.
`CC(=O)c1c(C)oc2c1cc(NS(=O)(=O)c1ccc(C(=O)O)cc1)c1ccccc12` gave TAAR1 antag 4, TAAR1 ag 2, NS3 helicase inh -11, HCV core dimer -4 and rCAG RNA binder 34.
For COc1ccc(/C=N/n2c(-c3ccco3)nc3ccccc3c2=O)cc1 the results were TAAR1 antag 13, TAAR1 ag 5, NS3 helicase inh 0, HCV core dimer 6 and rCAG RNA binder 2.
